Tests used:
[1] = molecular target: T1, P2Y purinoceptor 12 (Homo sapiens, UniProt Q9H244); experiment: Binding affinity at human recombinant P2Y12 receptor expressed in CHO cells by radioligand binding assay; type: cell-based
Summary of the method: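 Washed membranes from CHO cells transfected with synthetic human P2Y12 gene. Compounds as 7-point threefold dilutions, triplicate, 1 h at room temperature. Nonspecific binding defined with 300 nM 2-MeSADP. Filtered, washed with ice-cold Tris pH 7.4. Single-site fit; IC50 converted to Ki by Cheng–Prusoff, geometric mean of n≥2.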

[2] = molecular target: T1, P2Y purinoceptor 12; experiment: Ratio of compound IC50 to thienopyrimidine IC50 for P2Y12 receptor in human platelet rich plasma assessed as inhibition of ADP-induced platelet aggregation by light transmission aggregometry
Summary of the method: (§1)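 Human platelet-rich plasma was pre-incubated 5 min at 37 °C with compound across seven concentrations (10 down to 0.156). Aggregation was started with ADP (20, final) and followed by light transmission at 626 nm for 15 min at 37 °C. Duplicate concentration-response data were read at the 15-min end-point. IC50 was divided by the IC50 of the thienopyrimidine reference run on the same plate.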

[3] = molecular target: T1, P2Y purinoceptor 12; experiment: Ratio of compound IC50 to AZD-6140 IC50 for P2Y12 receptor in human platelet rich plasma assessed as inhibition of ADP-induced platelet aggregation by light transmission aggregometry
Summary of the method: as §1, with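 “AZD-6140” for “the thienopyrimidine reference”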

[4] = test system: Liver microsomes; experiment: Metabolic stability in rat liver microsomes assessed as compound remaining; type: ADME, Microsome
Summary of the method: (§2)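 Compounds incubated 30 min with human or rat liver microsomes; percent of parent compound remaining measured.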

[5] = test system: Liver microsomes; experiment: Metabolic stability in human liver microsomes assessed as compound remaining; type: ADME, Microsome; summary of the method: as §2
[6] = molecular target: T2, CYP1A2 (Homo sapiens, UniProt P05177); experiment: Inhibition of CYP1A2 at 3 uM after 30 mins; type: ADME
T2 sequence (P05177 whole entry): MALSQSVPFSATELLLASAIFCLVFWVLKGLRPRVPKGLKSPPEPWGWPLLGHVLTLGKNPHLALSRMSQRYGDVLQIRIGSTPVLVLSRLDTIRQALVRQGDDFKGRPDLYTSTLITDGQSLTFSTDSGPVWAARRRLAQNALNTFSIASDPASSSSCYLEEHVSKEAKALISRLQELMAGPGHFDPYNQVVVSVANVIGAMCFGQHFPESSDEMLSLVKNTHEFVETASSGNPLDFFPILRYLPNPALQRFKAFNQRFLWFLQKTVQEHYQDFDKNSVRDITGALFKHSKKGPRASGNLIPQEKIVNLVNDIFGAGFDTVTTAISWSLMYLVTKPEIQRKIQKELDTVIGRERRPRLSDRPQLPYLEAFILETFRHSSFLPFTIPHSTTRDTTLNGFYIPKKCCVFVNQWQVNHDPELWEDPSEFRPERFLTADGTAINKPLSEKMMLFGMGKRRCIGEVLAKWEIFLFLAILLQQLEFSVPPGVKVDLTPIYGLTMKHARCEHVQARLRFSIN
Summary of the method: (§3)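 Each CYP isoform assayed separately at a single 3 µM compound concentration in duplicate, with at least one isoform-specific positive control inhibitor. Incubation 30 min at 37 °C; end-point measurement gives percent inhibition.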

[7] = molecular target: CYP2C9 (Homo sapiens, UniProt P11712); experiment: Inhibition of CYP2C9 at 3 uM after 30 mins; type: ADME; summary of the method: as §3
[8] = molecular target: CYP2D6 (Homo sapiens, UniProt P10635); experiment: Inhibition of CYP2D6 at 3 uM after 30 mins; type: ADME; summary of the method: as §3
[9] = molecular target: CYP3A4 (Homo sapiens, UniProt P08684); experiment: Inhibition of CYP3A4 at 3 uM after 30 mins; type: ADME; summary of the method: as §3
[10] = molecular target: hERG (KCNH2) (Homo sapiens, UniProt Q12809); experiment: Displacement of Cy3B-tagged N-desmethyl dofetilide from human ERG expressed in HEK cells at 10 uM after 120 mins; type: cell-based, HEK293; details: HEK cells that express human ERG, probe Cy3B-tagged N-desmethyl dofetilide
Summary of the method: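 Fluorescence polarization competition assay with HEK-hERG membrane homogenates and Cy3B-tagged N-desmethyl dofetilide tracer. Compound tested at a single 10 µM concentration, 120 min incubation, end-point read for percent inhibition.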

[11] = Effective half life in Sprague-Dawley rat at 2 mg/kg, iv and 5 mg/kg, po; type: ADME, organism-based; details: in vivo
[12] = Clearance in Sprague-Dawley rat at 2 mg/kg, iv and 5 mg/kg, po; type: ADME, organism-based; details: in vivo
[13] = Volume of distribution at steady state in Sprague-Dawley rat at 2 mg/kg, iv and 5 mg/kg, po; type: ADME, organism-based; details: in vivo, read-out: Vdss
[14] = Selectivity for human P2Y12 receptor over P2Y13
[15] = Selectivity for human P2Y12 receptor over P2Y1
[16] = Oral bioavailability in Sprague-Dawley rat at 5 mg/kg; type: ADME, organism-based; details: in vivo

Chain of CYP3A4 (P08684 whole entry): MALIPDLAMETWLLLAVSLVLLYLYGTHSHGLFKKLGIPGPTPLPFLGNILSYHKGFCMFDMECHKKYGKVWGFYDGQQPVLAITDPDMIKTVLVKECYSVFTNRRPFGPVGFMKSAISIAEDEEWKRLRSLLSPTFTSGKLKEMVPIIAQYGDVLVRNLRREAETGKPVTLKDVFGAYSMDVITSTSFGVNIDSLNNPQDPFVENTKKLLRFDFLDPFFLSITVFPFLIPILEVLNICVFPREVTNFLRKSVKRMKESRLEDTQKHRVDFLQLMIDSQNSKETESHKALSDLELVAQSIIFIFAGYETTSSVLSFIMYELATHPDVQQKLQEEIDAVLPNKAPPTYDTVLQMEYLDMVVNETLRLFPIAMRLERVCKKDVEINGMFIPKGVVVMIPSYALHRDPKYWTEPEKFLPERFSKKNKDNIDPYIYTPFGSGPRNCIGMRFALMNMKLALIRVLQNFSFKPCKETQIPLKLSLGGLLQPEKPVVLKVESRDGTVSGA
Chain of CYP2D6 (P10635 whole entry): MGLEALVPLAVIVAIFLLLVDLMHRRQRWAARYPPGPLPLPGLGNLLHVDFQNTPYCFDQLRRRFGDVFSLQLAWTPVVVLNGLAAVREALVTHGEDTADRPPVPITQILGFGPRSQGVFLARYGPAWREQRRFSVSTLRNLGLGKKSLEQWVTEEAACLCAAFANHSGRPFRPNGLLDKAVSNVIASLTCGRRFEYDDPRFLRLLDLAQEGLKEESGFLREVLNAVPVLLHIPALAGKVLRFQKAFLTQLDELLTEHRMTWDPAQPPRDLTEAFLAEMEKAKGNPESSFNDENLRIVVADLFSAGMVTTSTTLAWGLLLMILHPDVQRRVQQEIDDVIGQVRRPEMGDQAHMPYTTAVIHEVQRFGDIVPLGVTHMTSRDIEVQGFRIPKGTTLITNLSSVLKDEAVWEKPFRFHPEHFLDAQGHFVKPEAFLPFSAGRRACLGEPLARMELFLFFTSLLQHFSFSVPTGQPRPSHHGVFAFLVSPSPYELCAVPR
Chain of CYP2C9 (P11712 whole entry): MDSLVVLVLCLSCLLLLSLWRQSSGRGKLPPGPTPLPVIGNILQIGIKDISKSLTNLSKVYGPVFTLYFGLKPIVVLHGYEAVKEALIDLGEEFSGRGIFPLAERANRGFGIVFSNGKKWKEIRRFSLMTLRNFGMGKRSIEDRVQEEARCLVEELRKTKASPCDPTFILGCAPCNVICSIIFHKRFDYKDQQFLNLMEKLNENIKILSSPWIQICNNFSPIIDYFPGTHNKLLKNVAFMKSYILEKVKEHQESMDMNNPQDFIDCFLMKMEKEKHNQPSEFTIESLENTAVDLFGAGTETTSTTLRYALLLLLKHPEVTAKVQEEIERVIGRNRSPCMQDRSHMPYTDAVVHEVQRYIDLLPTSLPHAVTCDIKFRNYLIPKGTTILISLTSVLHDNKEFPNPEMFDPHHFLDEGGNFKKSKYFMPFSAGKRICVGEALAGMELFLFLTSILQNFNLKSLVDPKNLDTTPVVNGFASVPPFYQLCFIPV
Chain of hERG (KCNH2) (Q12809 whole entry): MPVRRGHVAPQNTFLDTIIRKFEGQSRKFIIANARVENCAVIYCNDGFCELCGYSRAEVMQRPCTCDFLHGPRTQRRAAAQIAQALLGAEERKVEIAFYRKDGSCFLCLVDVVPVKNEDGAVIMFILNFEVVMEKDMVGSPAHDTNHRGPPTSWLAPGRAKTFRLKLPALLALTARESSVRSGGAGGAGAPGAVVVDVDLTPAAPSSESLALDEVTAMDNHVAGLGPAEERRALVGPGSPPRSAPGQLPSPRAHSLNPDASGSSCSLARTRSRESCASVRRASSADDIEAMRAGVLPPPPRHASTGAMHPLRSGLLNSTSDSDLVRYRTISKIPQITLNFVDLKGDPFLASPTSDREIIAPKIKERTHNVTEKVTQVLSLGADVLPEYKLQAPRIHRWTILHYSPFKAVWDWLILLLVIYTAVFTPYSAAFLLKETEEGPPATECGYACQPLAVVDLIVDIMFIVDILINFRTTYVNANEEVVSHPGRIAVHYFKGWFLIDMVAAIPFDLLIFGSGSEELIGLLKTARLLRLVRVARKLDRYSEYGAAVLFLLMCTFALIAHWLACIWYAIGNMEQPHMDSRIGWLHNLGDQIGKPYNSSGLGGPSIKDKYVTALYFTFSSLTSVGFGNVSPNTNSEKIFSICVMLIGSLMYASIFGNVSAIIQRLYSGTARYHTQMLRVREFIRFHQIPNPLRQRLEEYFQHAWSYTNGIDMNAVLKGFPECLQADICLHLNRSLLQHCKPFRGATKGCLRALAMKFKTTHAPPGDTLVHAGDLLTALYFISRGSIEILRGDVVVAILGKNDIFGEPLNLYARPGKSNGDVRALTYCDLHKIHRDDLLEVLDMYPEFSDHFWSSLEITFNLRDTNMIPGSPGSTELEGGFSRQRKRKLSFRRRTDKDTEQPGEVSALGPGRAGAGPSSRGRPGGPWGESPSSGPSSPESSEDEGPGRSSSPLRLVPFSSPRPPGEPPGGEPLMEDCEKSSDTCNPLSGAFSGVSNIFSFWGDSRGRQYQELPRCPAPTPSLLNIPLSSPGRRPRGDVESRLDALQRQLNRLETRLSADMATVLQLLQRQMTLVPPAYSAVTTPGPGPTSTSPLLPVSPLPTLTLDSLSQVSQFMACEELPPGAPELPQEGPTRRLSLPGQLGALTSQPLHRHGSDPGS
T1 sequence (Q9H244 whole entry): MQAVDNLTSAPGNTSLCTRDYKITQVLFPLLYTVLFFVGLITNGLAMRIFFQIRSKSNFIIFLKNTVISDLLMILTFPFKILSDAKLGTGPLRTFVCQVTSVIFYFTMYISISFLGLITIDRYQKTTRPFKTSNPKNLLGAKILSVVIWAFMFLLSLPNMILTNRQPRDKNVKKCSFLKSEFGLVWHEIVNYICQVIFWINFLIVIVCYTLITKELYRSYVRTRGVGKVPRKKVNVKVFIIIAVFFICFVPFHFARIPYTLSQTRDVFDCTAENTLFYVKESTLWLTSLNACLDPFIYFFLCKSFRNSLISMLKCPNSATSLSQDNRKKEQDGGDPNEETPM

| SMILES | Ki [1] [nM] | Ratio IC50 [2] | Ratio IC50 [3] | Stability [4] [%] | Stability [5] [%] | inhibition at 0.5 h, 3 µM [6] [%] | inhibition at 0.5 h, 3 µM [7] [%] | inhibition at 0.5 h, 3 µM [8] [%] | inhibition at 0.5 h, 3 µM [9] [%] | inhibition at 2 h, 10 µM [10] [%] | half-life [11] [min] | clearance [12] [mL/min/kg] | Vd [13] [L/kg] | fold change (FC) [14] | fold change (FC) [15] | bioavailability [16] [%] |
| --- | --- | --- | --- | --- | --- | --- | --- | --- | --- | --- | --- | --- | --- | --- | --- | --- |
| CCCCCOC(=O)N1CCN(C(=O)[C@H](CCC(=O)O)NC(=O)c2cc(N3CCC(OCCO)CC3)nc(-c3ccccc3)n2)CC1 | 0.71 | 0.4 | 0.9 | > 80 | > 80 | < 25 | < 25 | < 25 | < 25 | < 25 | 30 | 18 | 0.8 | > 340 | > 340 |  |
| CCCCCOC(=O)N1CCN(C(=O)[C@H](CCC(=O)O)NC(=O)c2nc(-c3ccccc3)cc(N3CCC(CN)CC3)n2)CC1 | 9.4 | 0.2 | 1.2 | > 80 | > 80 | < 25 | < 25 | < 25 | < 25 | < 25 | 12 | 16 | 0.28 | > 340 | > 340 | 1 |
| CCCCCOC(=O)N1CCN(C(=O)[C@H](CCC(=O)O)NC(=O)c2cc(N3CCC(COC)CC3)nc(-c3ccccc3)n2)CC1 | 8.4 | 0.4 | 2.8 | > 80 | > 80 | < 25 | < 25 | < 25 | < 25 | < 25 | 54 | 14 | 1.1 | > 340 | > 340 | 61 |
| CCCCCOC(=O)N1CCN(C(=O)[C@H](CCC(=O)O)NC(=O)c2cc(N3CCC(N4CCCC4)CC3)nc(-c3ccccc3)n2)CC1 | 1.5 | 0.1 | 0.4 | > 80 | > 80 | < 25 | < 25 | < 25 | < 25 | < 25 |  |  |  | > 340 | > 340 |  |
| CCCCCOC(=O)N1CCN(C(=O)[C@H](CCC(=O)O)NC(=O)c2cc(N3CCC(CN4CCCC4)CC3)nc(-c3ccccc3)n2)CC1 | 0.4 | 0.1 | 0.7 | > 80 | > 80 | < 25 | < 25 | < 25 | < 25 | < 25 | 18 | 98 | 7.7 | > 340 | > 340 | 1 |
| CCCCCOC(=O)N1CCN(C(=O)[C@H](CCC(=O)O)NC(=O)c2cc(N3CCN(C(=O)N(C)C)CC3)nc(-c3ccccc3)n2)CC1 | 2.9 | 0.3 | 1.5 |  |  |  |  |  |  |  |  |  |  | > 340 | > 340 |  |
| CCCCOC(=O)N1CCN(C(=O)[C@H](CCC(=O)O)NC(=O)c2cc(N3CCC(N4CCOCC4)CC3)nc(-c3ccccc3)n2)CC1 | 1.3 | 0.2 | 1.1 |  |  |  |  |  |  |  |  |  |  | > 340 | > 340 |  |
| CCCCCOC(=O)N1CCN(C(=O)[C@H](CCC(=O)O)NC(=O)c2cc(N3CC(O)C3)nc(-c3ccccc3)n2)CC1 | 2.5 | 0.8 | 4.6 |  |  |  |  |  |  |  |  |  |  | > 340 | > 340 |  |
| CCCCOC(=O)N1CCN(C(=O)[C@H](CCC(=O)O)NC(=O)c2cc(OC3CCN(C(C)C)CC3)nc(-c3ccccc3)n2)CC1 | 19 | 0.8 | 2.8 |  |  |  |  |  |  |  |  |  |  | > 340 | > 340 |  |
| CCCCCOC(=O)N1CCN(C(=O)[C@H](CCC(=O)O)NC(=O)c2nc(OCCCN3CCOCC3)cc(-c3ccccc3)n2)CC1 | 11 | 1.2 | 6.6 |  |  |  |  |  |  |  |  |  |  | > 340 | > 340 |  |

Reference: ChEMBL document CHEMBL1156077, “Piperazinyl-glutamate-pyrimidines as potent P2Y12 antagonists for inhibition of platelet aggregation” (Bioorg Med Chem Lett, 2009)
